The source made the active and inactive calls.
Columns and labels:
Mus musculus [1] = assay: MNTD:Maximal nontoxic dose of the compound, done on mouse; sc; type: functional
Procedure, shortened: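 Male Swiss-Webster mice dosed sc. The value is the highest dose causing no visible behavioural change (tremors, convulsions, hypomotility etc.), so that treated mice could not be told apart from untreated ones. Behaviour was scored by the Irwin method in groups of at least 10 animals.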

Mus musculus [2] = assay: MAD: minimal dose able to induce a statistically significant increase of the pain threshold, done on mouse; sc; IA= inactive; type: functional, organism-based
Procedure, shortened: (§1)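 Mouse hot plate test (52.5 ± 0.1 °C, 45 s cutoff) after sc dosing, in male Swiss-Webster mice. The value is the lowest dose giving a statistically significant rise in pain threshold. Dunnett's two-tailed test compared treated mice at maximum reaction time with pretest time, P < 0.05.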

Mus musculus [3] = assay: Licking latency was measured after 15 min treatment (at dose=20 mg/kg) by using mouse hot plate test; type: functional
Procedure, shortened: (§2)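 Male Swiss-Webster mice (22-28 g), 23 ± 1 °C, 12-h light/dark cycle, food and water ad libitum. Hot plate at 52.5 ± 0.1 °C with licking latency as read-out and 45 s cutoff. Mice with pre-drug latency below 12 or over 18 s were rejected. Compounds given sc, 5-12 mice per test. Significance was assessed by Dunnett's two-tailed test, P < 0.05.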

Mus musculus [4] = assay: Licking latency was measured after 45 min treatment (at dose=20 mg/kg) by using mouse hot plate test; type: functional; procedure, shortened: as §2
Mus musculus [5] = assay: Licking latency was measured after 45 min treatment (at dose=40 mg/kg) by using mouse hot plate test; type: functional; procedure, shortened: as §2
Mus musculus [6] = assay: Licking latency was measured before treatment (at dose=20 mg/kg) by using mouse hot plate test; type: functional; procedure, shortened: as §2
Mus musculus [7] = assay: Licking latency was measured before treatment (at dose=40 mg/kg) by using mouse hot plate test; type: functional
Procedure, shortened: (§3)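 Male Swiss-Webster mice (22-28 g), 23 ± 1 °C, 12-h light/dark cycle. Hot plate at 52.5 ± 0.1 °C. Mice with pre-drug licking latency below 12 s or over 18 s were rejected. Cutoff 45 s. Compound given sc; latency read before dosing and at 15, 30 and 45 min. 5-12 mice per test.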

Mus musculus [8] = assay: Licking latency was measured after 15 min treatment (at dose=40 mg/kg) by using mouse hot plate test; type: functional; procedure, shortened: as §2
Mus musculus [9] = assay: Licking latency was measured after 30 min treatment (at dose=40 mg/kg) by using mouse hot plate test; type: functional; procedure, shortened: as §2
Mus musculus [10] = assay: Licking latency was measured after 30 min treatment (at dose=20 mg/kg) by using mouse hot plate test; type: functional; procedure, shortened: as §2
Mus musculus [11] = assay: MAD: minimal dose able to induce a statistically significant increase of the pain threshold, done on mouse; sc; type: functional; procedure, shortened: as §1
Mus musculus [12] = assay: Licking latency was measured after 15 min treatment (at dose=25 mg/kg) by using mouse hot plate test; type: functional; procedure, shortened: as §2
Mus musculus [13] = assay: Licking latency was measured after 15 min treatment (at dose=10 mg/kg) by using mouse hot plate test; type: functional; procedure, shortened: as §2
Mus musculus [14] = assay: Licking latency was measured after 45 min treatment (at dose=10 mg/kg) by using mouse hot plate test; type: functional; procedure, shortened: as §2
Mus musculus [15] = assay: Licking latency was measured after 45 min treatment (at dose=25 mg/kg) by using mouse hot plate test; type: functional; procedure, shortened: as §2
Mus musculus [16] = assay: Licking latency was measured before treatment (at dose=10 mg/kg) by using mouse hot plate test; type: functional; procedure, shortened: as §2
Mus musculus [17] = assay: Licking latency was measured before treatment (at dose=25 mg/kg) by using mouse hot plate test; type: functional; procedure, shortened: as §2
Mus musculus [18] = assay: Licking latency was measured after 30 min treatment (at dose=10 mg/kg) by using mouse hot plate test; type: functional; procedure, shortened: as §2
Mus musculus [19] = assay: Licking latency was measured after 30 min treatment (at dose=25 mg/kg) by using mouse hot plate test (*P<0.01); type: functional; procedure, shortened: as §2
Mus musculus [20] = species: Mus musculus; assay: Analgesic efficacy is expressed as percentage of that epibatidine, done on mouse.; type: functional
Mus musculus [21] = species: Mus musculus; assay: Analgesic efficacy is expressed as percentage of that morphine, done on mouse.; type: functional
Mus musculus [22] = assay: 15.5 Licking latency was measured after 15 min treatment (at dose=5 mg/kg) by using mouse hot plate test; type: functional; procedure, shortened: as §2
Mus musculus [23] = assay: Licking latency was measured after 30 min treatment (at dose=5 mg/kg) by using mouse hot plate test; type: functional; procedure, shortened: as §2
Mus musculus [24] = assay: Licking latency was measured before treatment (at dose=5 mg/kg) by using mouse hot plate test; type: functional; procedure, shortened: as §3
Mus musculus [25] = assay: Licking latency was measured after 45 min treatment (at dose=5 mg/kg) by using mouse hot plate test; type: functional; procedure, shortened: as §2
Mus musculus [26] = assay: Licking latency was measured after 15 min treatment (at dose=25 mg/kg) by using mouse hot plate test (*P<0.01); type: functional; procedure, shortened: as §2
Mus musculus [27] = assay: Licking latency was measured after 15 min treatment (at dose=15 mg/kg) by using mouse hot plate test (*P<0.01); type: functional; procedure, shortened: as §2
Mus musculus [28] = assay: Licking latency was measured after 45 min treatment (at dose=15 mg/kg) by using mouse hot plate test (*P<0.01); type: functional; procedure, shortened: as §2
Mus musculus [29] = assay: Licking latency was measured after 45 min treatment (at dose=25 mg/kg) by using mouse hot plate test (*P<0.01); type: functional; procedure, shortened: as §2
Mus musculus [30] = assay: Licking latency was measured before treatment (at dose=15 mg/kg) by using mouse hot plate test; type: functional; procedure, shortened: as §2
Mus musculus [31] = assay: Licking latency was measured after 30 min treatment (at dose=15 mg/kg) by using mouse hot plate test (*P<0.01); type: functional; procedure, shortened: as §2
Mus musculus [32] = assay: Licking latency was measured after 15 min treatment (at dose=5 mg/kg) by using mouse hot plate test; type: functional; procedure, shortened: as §2
Mus musculus [33] = assay: Licking latency was measured after 30 min treatment (at dose=25 mg/kg) by using mouse hot plate test; type: functional; procedure, shortened: as §2

SMILES	MNTD (Mus musculus [1]) [mg/kg]	MAD (Mus musculus [11]) [mg/kg]	Licking latency (Mus musculus [12]) [s]	Licking latency (Mus musculus [13]) [s]	Licking latency (Mus musculus [14]) [s]	Licking latency (Mus musculus [15]) [s]	Licking latency (Mus musculus [16]) [s]	Licking latency (Mus musculus [17]) [s]	Licking latency (Mus musculus [18]) [s]	Analgesic efficacy compared to epibatidine (Mus musculus [20]) [%]	Analgesic efficacy compared to morphine (Mus musculus [21]) [%]	Licking latency (Mus musculus [23]) [s]	Licking latency (Mus musculus [24]) [s]	Licking latency (Mus musculus [25]) [s]	also measured
CCC(=O)N1C2CCC1CN(c1ccc(Cl)nn1)C2	>60														MAD (Mus musculus [2]): inactive; Licking latency (Mus musculus [3]): 17.1 s; Licking latency (Mus musculus [4]): 18 s; Licking latency (Mus musculus [5]): 18.4 s; Licking latency (Mus musculus [6]): 13.8 s; Licking latency (Mus musculus [7]): 14.5 s; Licking latency (Mus musculus [8]): 17 s; Licking latency (Mus musculus [9]): 16.4 s; Licking latency (Mus musculus [10]): 15.6 s
Clc1cc(N2CC3CCC(C2)N3)ncn1	30	10	39.5	22.2	19.6	39.1	13.6	14.9	19.7	156	127				Licking latency (Mus musculus [19]): 38.5 s
Clc1cncc(N2CC3CCC(C2)N3)n1	15	5		24.6	22.3		13.6		22.5	70	57	15.5	15.1	15.7	Licking latency (Mus musculus [22]): 19.7 s
Clc1ccc(N2C3CCC2CNC3)nn1	30	15		17	17.4		12.2	15	15.4	130	107				Licking latency (Mus musculus [26]): 35.5 s; Licking latency (Mus musculus [27]): 23.2 s; Licking latency (Mus musculus [28]): 20.6 s; Licking latency (Mus musculus [29]): 26.4 s; Licking latency (Mus musculus [30]): 15.3 s; Licking latency (Mus musculus [31]): 22.9 s; Licking latency (Mus musculus [19]): 34.8 s
CN1CC[C@]23c4c5ccc(O)c4O[C@H]2[C@@H](O)C=C[C@H]3[C@H]1C5 [MORPHINE]	20	2								122	100				
CSc1nc(Cl)cc(N2CC3CCC(C2)N3)n1	30	5	40.8			36.5		15.1		182	149	20.5	14.7	18.7	Licking latency (Mus musculus [32]): 20.3 s; Licking latency (Mus musculus [33]): 43.8 s
Clc1cccnc1N1CC2CCC(C1)N2	40	10	39.2			27.5		15.3		151	124	20.3	13.7	18.3	Licking latency (Mus musculus [32]): 21.3 s; Licking latency (Mus musculus [33]): 29.7 s
